Active and inactive are the calls of the source.
Experiments:
Plasmodium berghei [1] = assay: Antimalarial activity against blood schizont stage of Plasmodium berghei infected in mouse assessed as mean survival days of host at 80 mg/kg (reference value: 6.1 days); assay type: functional
Plasmodium berghei [2] = assay: Antimalarial activity against blood schizont stage of Plasmodium berghei infected in mouse assessed as mean survival days of host at 20 mg/kg (reference value: 6.1 days); assay type: functional
Plasmodium cynomolgi [3] = assay: Antimalarial activity against sporozoite stage of Plasmodium cynomolgi infected in rhesus monkey assessed as radical curative activity at 1 mg/kg measured for 90 days; assay type: functional, organism-based; design: dose 1 mg/kg
Summary of the method: (§1)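 Rhesus monkeys infected by sporozoite inoculation of Plasmodium cynomolgi and dosed at the mg/kg levels given. Results are recorded as cures per number of animals, or as the day of relapse. An animal with no relapse within 90 days is counted as cured.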

Plasmodium cynomolgi [4] = assay: Antimalarial activity against sporozoite stage of Plasmodium cynomolgi infected in rhesus monkey assessed as radical curative activity at 0.25 mg/kg measured for 90 days; assay type: functional, organism-based; design: dose 0.25 mg/kg; summary of the method: as §1
Plasmodium berghei [5] = assay: Antimalarial activity against blood schizont stage of Plasmodium berghei infected in mouse assessed as mean survival days of host at 320 mg/kg (reference value: 6.1 days); assay type: functional
Plasmodium berghei [6] = assay: Antimalarial activity against blood schizont stage of Plasmodium berghei infected in mouse assessed as mean survival days of host at 160 mg/kg (reference value: 6.1 days); assay type: functional
Plasmodium cynomolgi [7] = assay: Antimalarial activity against sporozoite stage of Plasmodium cynomolgi infected in rhesus monkey assessed as radical curative activity at 10 mg/kg measured for 90 days; assay type: functional, organism-based; design: dose 10 mg/kg; summary of the method: as §1
Plasmodium cynomolgi [8] = assay: Antimalarial activity against sporozoite stage of Plasmodium cynomolgi infected in rhesus monkey assessed as radical curative activity at 0.5 mg/kg measured for 90 days; assay type: functional, organism-based; design: dose 0.5 mg/kg; summary of the method: as §1
Plasmodium berghei [9] = assay: Antimalarial activity against blood schizont stage of Plasmodium berghei infected in mouse assessed as mean survival days of host at 40 mg/kg (reference value: 6.1 days); assay type: functional
Plasmodium cynomolgi [10] = assay: Antimalarial activity against sporozoite stage of Plasmodium cynomolgi infected in rhesus monkey assessed as radical curative activity at 0.75 mg/kg measured for 90 days; assay type: functional, organism-based; design: dose 0.75 mg/kg; summary of the method: as §1
Mus musculus [11] = assay: Toxicity in mouse infected with blood schizont stage of Plasmodium berghei assessed as mortality at 320 mg/kg measured prior to 6th day; assay type: organism-based; design: dose 320 mg/kg; conditions: in vivo
Summary of the method: (§2)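 In P. berghei-infected mice, five per group, deaths occurring before day 6 after infection are recorded as drug-toxic deaths.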

Mus musculus [12] = assay: Toxicity in mouse infected with blood schizont stage of Plasmodium berghei assessed as mortality at 640 mg/kg measured prior to 6th day; assay type: organism-based; design: dose 640 mg/kg; conditions: in vivo; summary of the method: as §2
Mus musculus [13] = assay: Toxicity in mouse infected with blood schizont stage of Plasmodium berghei assessed as mortality at 160 mg/kg measured prior to 6th day; assay type: organism-based; design: dose 160 mg/kg; conditions: in vivo; summary of the method: as §2
Plasmodium cynomolgi [14] = assay: Antimalarial activity against sporozoite stage of Plasmodium cynomolgi infected in rhesus monkey assessed as radical curative activity at 0.125 mg/kg measured for 90 days; assay type: functional, organism-based; design: dose 0.125 mg/kg; summary of the method: as §1
Plasmodium berghei [15] = assay: Antimalarial activity against blood schizont stage of Plasmodium berghei infected in mouse assessed as complete disease cure at 640 mg/kg measured 60 days post infection infection; assay type: functional, organism-based; design: dose 640 mg/kg
Summary of the method: (§3)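 Mice infected with blood-stage Plasmodium berghei, five animals per group, following the Osdene et al. method. Cures are the number of mice alive 60 days after infection. Deaths before day 6 are scored as toxic. Activity is read as the increase in mean survival time over untreated controls, and a group counts as active when its MST exceeds twice the control MST.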

Plasmodium berghei [16] = assay: Antimalarial activity against blood schizont stage of Plasmodium berghei infected in mouse assessed as complete disease cure at 320 mg/kg measured 60 days post infection infection; assay type: functional, organism-based; design: dose 320 mg/kg; summary of the method: as §3
Plasmodium berghei [17] = assay: Antimalarial activity against blood schizont stage of Plasmodium berghei infected in mouse assessed as mean survival days of host at 640 mg/kg (reference value: 6.1 days); assay type: functional

Row | SMILES | Survival (Plasmodium berghei [1]) [days] | Survival (Plasmodium berghei [2]) [days] | Activity (Plasmodium cynomolgi [3]) | Activity (Plasmodium cynomolgi [4]) | Survival (Plasmodium berghei [5]) [days] | Survival (Plasmodium berghei [6]) [days] | Activity (Plasmodium cynomolgi [7]) | Activity (Plasmodium cynomolgi [8]) | Survival (Plasmodium berghei [9]) [days] | Activity (Plasmodium cynomolgi [10]) | Activity (Mus musculus [11]) | Activity (Mus musculus [12]) | Activity (Mus musculus [13]) | Activity (Plasmodium cynomolgi [14]) | Activity (Plasmodium berghei [15]) | Activity (Plasmodium berghei [16]) | Survival (Plasmodium berghei [17]) [days]
1 | COc1cc(NC(C)CCCN)c2ncccc2c1Oc1ccc(Cl)cc1 (configuration not stated) | 5.5 | 0.7 | Active | inactive | 8.1 | 7.1 | Active | Active | 4.7 |  |  |  |  |  |  |  | 
2 | COc1cc(NC(C)CCCN)c2ncccc2c1 (configuration not stated) [PRIMAQUINE] | 9.4 | 4 |  | inactive |  |  |  |  | 5 | Active | Toxic | Toxic | Toxic |  |  |  | 
3 | COc1cc(NC(C)CCCN)c2ncccc2c1Oc1ccc(NC(C)=O)cc1 (configuration not stated) |  |  | inactive | inactive |  |  | inactive | inactive |  | inactive |  |  |  | inactive |  |  | 
4 | COc1cc(NC(C)CCCN)c2ncccc2c1Oc1ccc(F)cc1.O.O=C(O)CC(O)(CC(=O)O)C(=O)O (configuration not stated) | 7.5 | 2.1 |  |  |  | 8.9 |  | inactive | 5.7 |  |  |  |  | inactive | Active | Active | 
5 | COc1cc(NC(C)CCCN)c2ncccc2c1Oc1ccccc1.O.O=P(O)(O)O (configuration not stated) | 1.7 | 0.3 |  |  | 7.5 | 5.1 |  |  | 1.5 |  |  |  |  |  |  |  | 9.9

Reference: ChEMBL document CHEMBL3244096, “Modifications of primaquine as antimalarials. 1. 5-Phenoxy derivatives of primaquine” (J Med Chem, 1977)
